We go through 13 molecules from ChEMBL document CHEMBL3407394, “Synthesis and in vitro anticancer activity evaluation of novel bioreversible phosphate inositol derivatives” (Eur J Med Chem, 2015).

pIC50: −log10 of the molar value.

The subject of series [1] is A549. In words: Cytotoxicity against human A549 cells assessed as growth inhibition after 72 hrs by MTT assay. To be noted: A549, 72 h. The format is functional, cell-based. In short, it runs like this:
(§1)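 A549, HeLa and MDA-MB-231 cells were grown in DMEM with 10% FBS and 1% penicillin/streptomycin. About 1000 cells/well were seeded and left 12 h, then exposed to a dilution series in DMSO (final 0.5% DMSO) for 72 h at 37 °C, 5% CO2. MTT in fresh medium was added for 4 h, formazan dissolved in DMSO, and OD570 read. Viability was normalized to vehicle, and IC50 taken by linear regression of concentration-response curves.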
(In general: Formazan colour is commonly taken as a measure of viable cells.)

Series [2] has as its system HeLa. In words: Cytotoxicity against human HeLa cells assessed as growth inhibition at 10 ug/ml after 72 hrs by MTT assay. To be noted: read-out: GI. It counts as functional. In short, it runs like this:
(§2)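 Single-concentration screen in A549, HeLa or MDA-MB-231 cells cultured in DMEM, 10% FBS, 1% penicillin/streptomycin. About 1000 cells/well were preincubated 12 h, and compound diluted in DMEM to the final well concentration (0.5% DMSO) for 72 h at 37 °C, 5% CO2. Readout was MTT 4 h, DMSO-solubilized formazan, OD570, with inhibition relative to DMSO vehicle. Cisplatin in 1% NaCl (pH 7) served as positive control.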

For series [3], the system named is MDA-MB-231. In words: Cytotoxicity against human MDA-MB-231 cells assessed as growth inhibition after 72 hrs by MTT assay. It counts as functional, cell-based. To be noted: MDA-MB-231, 72 h. The method in brief:
as §1

A short description of series [4]: Cytotoxicity against human MCF10A cells assessed as growth inhibition at 10 ug/ml after 72 hrs by MTT assay. The format is cell-based, MCF-10A. To be noted: read-out: GI. The method in brief:
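MCF10A cells in DMEM/F12 plus 5% horse serum, about 1000 per well, were incubated 12 h, then treated at one final well concentration diluted in DMEM (0.5% DMSO) for 72 h, 37 °C, 5% CO2. Viability was by MTT: 4 h in fresh medium, formazan dissolved in DMSO, absorbance at 570 nm, normalized to vehicle controls. Cisplatin in 1% NaCl, pH 7, was the positive control.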

The test system of series [5] is A549. As to the kind of experiment: Cytotoxicity against human A549 cells assessed as growth inhibition at 10 ug/ml after 72 hrs by MTT assay. To be noted: A549, 72 h, read-out: GI. It counts as functional. In short, it runs like this: as §2
A short description of series [6]: Cytotoxicity against human MCF10A cells assessed as growth inhibition after 72 hrs by MTT assay. The format is cell-based. To be noted: MCF-10A. In short, it runs like this: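 MCF10A non-cancerous cells were maintained in DMEM/F12 with 5% horse serum. About 1000 cells/well were seeded and attached for 12 h, then dosed over a dilution series (DMSO vehicle, final 0.5%) for 72 h at 37 °C, 5% CO2. MTT in fresh medium ran 4 h, formazan was dissolved in DMSO and OD570 measured. Viability was relative to vehicle-treated cells, and IC50 came from linear regression of concentration-response curves.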

Series [7] relates to HeLa. In words: Cytotoxicity against human HeLa cells assessed as growth inhibition after 72 hrs by MTT assay. The format is functional, cell-based. In short, it runs like this:
as §1

For series [8], the system named is MDA-MB-231. In words: Cytotoxicity against human MDA-MB-231 cells assessed as growth inhibition at 10 ug/ml after 72 hrs by MTT assay. It counts as functional. To be noted: MDA-MB-231, 72 h, read-out: GI. In short, it runs like this:
as §2

Broadly, the pIC50 is the negative decadic logarithm of the IC50, by convention in mol/L. On to `CC(=O)Oc1ccc(COP(=O)(OCc2ccc(OC(C)=O)cc2)OC2C3OCOC(C3OCc3ccccc3)C(OCc3ccccc3)C2OP(=O)(OCc2ccc(OC(C)=O)cc2)OCc2ccc(OC(C)=O)cc2)cc1` (centres undefined), for which the pIC50 with A549 [1] was 5.70; in the series on MDA-MB-231 [3], 6.37; in series [6] it was 6.07; in the series on HeLa [7], 6.21. Besides, the results for the inhibition of growth at 10 µg/mL in the series with HeLa [2], in the series on A549 [5] and with MDA-MB-231 [8] were 100%, 92.1% and 86.8%, respectively. Besides, the inhibition at 72 h, 10 ug/ml in series [4] came to 90.4%.
Take `CC(=O)Oc1ccc(COP(=O)(OCc2ccc(OC(C)=O)cc2)OC2C3OC4OC(C3OCc3ccccc3)C(OP(=O)(OCc3ccc(OC(C)=O)cc3)OCc3ccc(OC(C)=O)cc3)C2O4)cc1` (centres undefined): the pIC50 was 5.86 with A549 [1], 5.82 with MDA-MB-231 [3], under 4.30 in series [6] and 6.12 in the series on HeLa [7]. In addition, the inhibition of growth at 10 µg/mL came out at 100% with HeLa [2], 98.5% in the series on A549 [5] and 99.7% in the series on MDA-MB-231 [8]. The inhibition at 72 h, 10 ug/ml in series [4] was 38.8%.
Consider `CC(=O)Oc1ccc(COP(=O)(OCc2ccc(OC(C)=O)cc2)OC2C3OC4OC2C(OP(=O)(OCc2ccc(OC(C)=O)cc2)OCc2ccc(OC(C)=O)cc2)C(O4)C3OP(=O)(OCc2ccc(OC(C)=O)cc2)OCc2ccc(OC(C)=O)cc2)cc1` (centres undefined), for which the pIC50 in the series with A549 [1] is 5.15; with MDA-MB-231 [3], 5.72; in series [6], under 4.70; in the series on HeLa [7] it was 5.85. The figures for the inhibition of growth at 10 µg/mL in the series on HeLa [2], in the series with A549 [5] and in the series on MDA-MB-231 [8] were 94.2%, 85.8% and 92.4%, respectively. In addition, the inhibition at 72 h, 10 ug/ml in series [4] is -2.9%.
`CC(=O)Oc1ccc(COP(=O)(OCc2ccc(OC(C)=O)cc2)OC2C(OCc3ccccc3)C3OCOC(C3OCc3ccccc3)C2OCc2ccccc2)cc1` (centres undefined): the pIC50 with A549 [1] was 5.09; in the series on MDA-MB-231 [3], 5.80; in series [6], 4.72; with HeLa [7], 5.82. The inhibition of growth at 10 µg/mL was found to be 98.1% with HeLa [2], 75.4% with A549 [5] and 12.4% in the series on MDA-MB-231 [8]. The inhibition at 72 h, 10 ug/ml in series [4] was determined as 48.9%.
Regarding `CC(=O)Oc1ccc(COP(=O)(OCc2ccc(OC(C)=O)cc2)OC2C3OC4OC(C3OCc3ccccc3)C(OCc3ccccc3)C2O4)cc1` (centres undefined), the pIC50 is 5.17 in the series with A549 [1], 5.56 in the series with MDA-MB-231 [3], 4.34 in series [6] and 5.90 with HeLa [7]. For the same molecule, the inhibition of growth at 10 µg/mL was 100% in the series on HeLa [2], 88.9% in the series with A549 [5] and 95.8% in the series with MDA-MB-231 [8]. In addition, in series [4], the inhibition at 72 h, 10 ug/ml was 20.1%.
As for `C#CCO[C@@H]1[C@@H](OCc2ccccc2)[C@H](OP(=O)(OCc2ccc(OC(C)=O)cc2)OCc2ccc(OC(C)=O)cc2)[C@H](OP(=O)(OCc2ccc(OC(C)=O)cc2)OCc2ccc(OC(C)=O)cc2)[C@H](OP(=O)(OCc2ccc(OC(C)=O)cc2)OCc2ccc(OC(C)=O)cc2)[C@H]1OCc1ccccc1`, the pIC50 in the series on A549 [1] was under 4.52; in the series on MDA-MB-231 [3], under 4.52; in series [6], under 4.52; in the series with HeLa [7] it was 4.72. Moreover, the inhibition of growth at 10 µg/mL in the series on HeLa [2] was 100%; in the series on A549 [5] it was 2.5%; with MDA-MB-231 [8], 88.1%. Moreover, the inhibition at 72 h, 10 ug/ml in series [4] came to 15.4%.
Take `CC(=O)Oc1ccc(COP(=O)(OCc2ccc(OC(C)=O)cc2)OC2C3OCOC2C(OP(=O)(OCc2ccc(OC(C)=O)cc2)OCc2ccc(OC(C)=O)cc2)C(OP(=O)(OCc2ccc(OC(C)=O)cc2)OCc2ccc(OC(C)=O)cc2)C3OCc2ccccc2)cc1` (centres undefined): the pIC50 in the series with A549 [1] was 5.37; in the series with MDA-MB-231 [3] it was 5.77; in series [6], under 4.70; in the series on HeLa [7], 5.97. Further, the inhibition of growth at 10 µg/mL was found to be 94.3% with HeLa [2], 94% in the series with A549 [5] and 94.4% in the series with MDA-MB-231 [8]. The inhibition at 72 h, 10 ug/ml in series [4] is 2.5%.
Regarding `CC(=O)Oc1ccc(COP(=O)(OCc2ccc(OC(C)=O)cc2)O[C@@H]2[C@@H](OCc3ccccc3)[C@H](OP(=O)(OCc3ccc(OC(C)=O)cc3)OCc3ccc(OC(C)=O)cc3)[C@H](OCc3ccccc3)[C@H](OCc3ccccc3)[C@H]2OCc2ccccc2)cc1`, the pIC50 in the series with A549 [1] is 4.57; in the series on MDA-MB-231 [3], 4.54; in series [6], under 4.40; in the series on HeLa [7] it was 4.91. Also, the inhibition of growth at 10 µg/mL in the series with HeLa [2] was 27.2%; in the series with A549 [5], 27.1%; in the series on MDA-MB-231 [8] it was 88.4%. Besides, the inhibition at 72 h, 10 ug/ml in series [4] was 10.5%.
`CC(=O)Oc1ccc(COP(=O)(OCc2ccc(OC(C)=O)cc2)O[C@@H]2[C@@H](OP(=O)(OCc3ccc(OC(C)=O)cc3)OCc3ccc(OC(C)=O)cc3)[C@H](OCc3ccccc3)[C@@H](OCc3ccccc3)[C@H](OCc3ccccc3)[C@@H]2OP(=O)(OCc2ccc(OC(C)=O)cc2)OCc2ccc(OC(C)=O)cc2)cc1`: the pIC50 is 5.50 with A549 [1], 5.48 in the series with MDA-MB-231 [3], under 4.70 in series [6] and under 4.70 in the series with HeLa [7]. Besides, the inhibition of growth at 10 µg/mL in the series with HeLa [2] came to 68.5%; in the series on A549 [5], 34.9%; in the series with MDA-MB-231 [8], 52.8%. Moreover, the inhibition at 72 h, 10 ug/ml in series [4] is 55.3%.
As for `CC(=O)Oc1ccc(COP(=O)(OCc2ccc(OC(C)=O)cc2)OC2C3OCOC2C(OCc2ccccc2)C(OP(=O)(OCc2ccc(OC(C)=O)cc2)OCc2ccc(OC(C)=O)cc2)C3OCc2ccccc2)cc1` (centres undefined), the pIC50 is 5.26 with A549 [1], 5.63 in the series on MDA-MB-231 [3], 4.63 in series [6] and 6.02 in the series on HeLa [7]. In addition, the inhibition of growth at 10 µg/mL came to 100% in the series with HeLa [2], 43.7% with A549 [5] and 99.4% in the series with MDA-MB-231 [8]. Besides, the inhibition at 72 h, 10 ug/ml in series [4] came out at 48%.
For `CC(=O)Oc1ccc(COP(=O)(OCc2ccc(OC(C)=O)cc2)O[C@H]2[C@@H]3OC(C)(C)O[C@H]3[C@H](OP(=O)(OCc3ccc(OC(C)=O)cc3)OCc3ccc(OC(C)=O)cc3)[C@H]3OC(C)(C)O[C@H]32)cc1`, the pIC50 with A549 [1] was 5.63; with MDA-MB-231 [3], 6.08; in series [6], 4.60; in the series with HeLa [7], 6.21. In addition, the inhibition of growth at 10 µg/mL turned out to be 100% with HeLa [2], 90.1% in the series with A549 [5] and 91.8% with MDA-MB-231 [8]. Moreover, the inhibition at 72 h, 10 ug/ml in series [4] was -10.7%.
For `CC(=O)Oc1ccc(COP(=O)(OCc2ccc(OC(C)=O)cc2)OC2C3OC4OC(C3OCc3ccccc3)C(O[Si](C)(C)C(C)(C)C)C2O4)cc1` (centres undefined), the pIC50 with A549 [1] was 5.02; in the series with MDA-MB-231 [3], 5.63; in series [6] it was 4.42; with HeLa [7], 5.87. For the same molecule, the inhibition of growth at 10 µg/mL turned out to be 100% with HeLa [2], 100% in the series on A549 [5] and 84.3% in the series with MDA-MB-231 [8]. Also, in series [4], the inhibition at 72 h, 10 ug/ml is 100%.
In the case of `CC(=O)Oc1ccc(COP(=O)(OCc2ccc(OC(C)=O)cc2)OC2C(OCc3ccccc3)C3OC(C)OC(C3OCc3ccccc3)C2OCc2ccccc2)cc1` (centres undefined), the pIC50 with A549 [1] was 4.94; with MDA-MB-231 [3] it was 5.55; in series [6], 5.09; in the series with HeLa [7], 5.55. Besides, the inhibition of growth at 10 µg/mL worked out at 100% with HeLa [2], 96.6% in the series on A549 [5] and 9.5% in the series on MDA-MB-231 [8]. The inhibition at 72 h, 10 ug/ml in series [4] stood at 98.1%.
